Data: ChEMBL document CHEMBL4616673 (J Med Chem, 2020)

Tests used:
[1] = Acute toxicity in BALB/c mouse assessed as effect on blood UA level at 400 mg/kg, po measured on day 14; assay type: organism-based; details: in vivo
How it was run: (§1)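 BALB/c mice, female and male, 6-8 weeks old, given oral doses within 24 h, up to 400 mg/kg (free compound) or 800 mg/kg (nanocrystal formulation). Watched for body weight loss, diarrhea, anorexia, skin ulcer and toxic death. Serum biochemistry panel was run at the end of treatment.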

Raji [2] = assay: Antitumor activity against human Raji cells xenografted in NOD-SCID nude mouse assessed as tumor growth inhibition at 80 mg/kg/day, po administered 6 days a week for 3 weeks relative to control; assay type: functional; details: read-out: TGI
K562 = assay: Antiproliferative activity against human K562 cells assessed as reduction in cell viability measured after 48 hrs by MTT assay; assay type: functional, cell-based; details: Homo sapiens, K562, 48 h
Raji [3] = assay: Cell cycle arrest in human Raji cells assessed as accumulation at S phase at 0.031 uM measured after 24 hrs by propidium iodide/RNase staining based flow cytometry (reference value: 52%); assay type: functional
[4] = Acute toxicity in BALB/c mouse assessed as effect on heart at 400 mg/kg, po measured on day 14 by H and E staining based light microscopic analysis; assay type: organism-based; details: in vivo
How it was run: (§2)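 Female and male BALB/c mice, 6-8 weeks old, dosed orally within 24 h at up to 400 mg/kg (free compound) or 800 mg/kg (nanocrystal). At the end of treatment, heart, liver, spleen, lung and kidney were sectioned, stained with H&E and imaged by light microscopy.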

Raji [5] = assay: Induction of apoptosis in human Raji cells assessed as early apoptotic cells at 0.125 uM measured after 48 hrs by Annexin V-FITC staining based flow cytometry (reference value: 1 %); assay type: functional
[6] = Acute toxicity in BALB/c mouse assessed as effect on blood LDH level at 800 mg/kg, po measured on day 14; assay type: organism-based; details: in vivo; how it was run: as §1
Raji [7] = assay: Induction of ROS generation in human Raji cells assessed as increase in ROS level measured after 24 hrs by DHE dye based fluorescence microplate reader assay; assay type: functional, cell-based
How it was run: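 Raji cells treated 24 h, harvested, stained with 10 μM DHE in pre-warmed PBS for 15 min in the dark. Fluorescence read on a plate reader at ex 510/em 600 nm. Mean ± SD.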

[8] = Toxicity in NOD-SCID nude mouse xenografted with human Raji cells assessed as effect on body weight at 30 mg/kg/day, po administered 6 days a week for 3 weeks and measured every 3 days; assay type: organism-based; details: in vivo
How it was run: (§3)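 Mice, 6-7 weeks old, injected s.c. with 1×10^7 Raji cells in serum-free medium plus basement membrane matrix. At 100–200 mm3 tumours, randomised (n=6). Oral dosing 6 days/week for 3 weeks: 30 mg/kg/d free compound suspended in 5% NMP/95% PEG400, or 40 or 80 mg/kg/d nanocrystal. Body weight and tumour volume measured every 3 days.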

[9] = Acute toxicity in BALB/c mouse assessed as effect on blood TG level at 800 mg/kg, po measured on day 14; assay type: organism-based; details: in vivo; how it was run: as §1
[10] = Toxicity in NOD-SCID nude mouse xenografted with human Raji cells assessed as effect on body weight at 40 to 80 mg/kg/day, po administered 6 days a week for 3 weeks and measured every 3 days during compound dosing; assay type: organism-based; details: in vivo; how it was run: as §3
[11] = Acute toxicity in BALB/c mouse assessed as effect on blood CHO1 level at 800 mg/kg, po measured on day 14; assay type: organism-based; details: in vivo; how it was run: as §1
[12] = Acute toxicity in BALB/c mouse assessed as effect on blood ALT level at 400 mg/kg, po measured on day 14; assay type: organism-based; details: in vivo; how it was run: as §1
Raji [13] = assay: Induction of apoptosis in human Raji cells assessed as necrotic cells at 0.063 uM measured after 48 hrs by Annexin V-FITC staining based flow cytometry (reference value: 0.21 %); assay type: functional
[14] = Acute toxicity in BALB/c mouse assessed as effect on blood CHO1 level at 400 mg/kg, po measured on day 14; assay type: organism-based; details: in vivo; how it was run: as §1
[15] = Acute toxicity in BALB/c mouse assessed as effect on blood CREA level at 800 mg/kg, po measured on day 14; assay type: organism-based; details: in vivo; how it was run: as §1
[16] = Acute toxicity in BALB/c mouse assessed as effect on liver at 400 mg/kg, po measured on day 14 by H and E staining based light microscopic analysis; assay type: organism-based; details: in vivo; how it was run: as §2
[17] = Acute toxicity in BALB/c mouse assessed as effect on blood ALT level at 800 mg/kg, po measured on day 14; assay type: organism-based; details: in vivo; how it was run: as §1
[18] = Acute toxicity in BALB/c mouse assessed as effect on blood ALP level at 800 mg/kg, po measured on day 14; assay type: organism-based; details: in vivo; how it was run: as §1
[19] = Acute toxicity in BALB/c mouse assessed as effect on blood CK level at 800 mg/kg, po measured on day 14; assay type: organism-based; details: in vivo; how it was run: as §1
[20] = Acute toxicity in BALB/c mouse assessed as effect on blood TP level at 800 mg/kg, po measured on day 14; assay type: organism-based; details: in vivo; how it was run: as §1
[21] = Acute toxicity in BALB/c mouse assessed as effect on liver at 800 mg/kg, po measured on day 14 by H and E staining based light microscopic analysis; assay type: organism-based; details: in vivo; how it was run: as §2
[22] = Acute toxicity in BALB/c mouse assessed as effect on blood LDLC level at 400 mg/kg, po measured on day 14; assay type: organism-based; details: in vivo; how it was run: as §1
[23] = Acute toxicity in BALB/c mouse assessed as effect on blood GLU level at 400 mg/kg, po measured on day 14; assay type: organism-based; details: in vivo; how it was run: as §1
Raji [24] = assay: Antitumor activity against human Raji cells xenografted in NOD-SCID nude mouse assessed as tumor growth inhibition at 30 mg/kg/day, po administered 6 days a week for 3 weeks relative to control; assay type: functional; details: read-out: TGI
How it was run: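 Nude mice given 1 × 10^7 Raji cells s.c. in serum-free medium plus basement membrane matrix. Randomized at 100–200 mm3 tumour volume (n = 6 per group). Oral dosing 6 days/week for 3 weeks. Vehicles: 30 mg/kg/d in 5% NMP/95% PEG400, 10 mg/kg/d in 30% PEG300/70% saline. Volume = ab²/2 every 3 days. TGI from treated vs control volume change, initial to final day.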

[25] = Acute toxicity in BALB/c mouse assessed as effect on blood AST level at 400 mg/kg, po measured on day 14; assay type: organism-based; details: in vivo; how it was run: as §1
[26] = Half life in mouse liver microsomes at 1 uM in presence of NADPH by LC-MS analysis; assay type: ADME, Microsome
How it was run: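 Compound at 1 μM with 0.5 mg/mL human, rat or mouse liver microsomes and 1 mM NADPH. Stopped with acetonitrile at 0, 5, 15, 30, 45, 60 and 90 min, centrifuged. Supernatant analysed by LC-MS/MS.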

A549 = assay: Antiproliferative activity against human A549 cells assessed as reduction in cell viability measured after 48 hrs by MTT assay; assay type: functional, cell-based; details: Homo sapiens, A549, 48 h
[27] = Acute toxicity in BALB/c mouse assessed as effect on blood HDL level at 400 mg/kg, po measured on day 14; assay type: organism-based; details: in vivo; how it was run: as §1
[28] = Acute toxicity in BALB/c mouse assessed as effect on lung at 400 mg/kg, po measured on day 14 by H and E staining based light microscopic analysis; assay type: organism-based; details: in vivo; how it was run: as §2

O=C1c2ccccc2C(=O)c2c1nnn2-c1cc(F)c(-c2ccccc2F)c(F)c1
Activity [1]: Non-Toxic | inhibition in vivo at 80 mg/kg/day (Raji [2]): 68% | IC50 (K562): 110 nM | Activity (Raji [3]): 76.62% | Activity [4]: Non-Toxic | Activity (Raji [5]): 4.1% | Activity [6]: Non-Toxic | Activity (Raji [7]): Dose-dependent effect | Activity [8]: Non-Toxic | Activity [9]: Non-Toxic | Activity [10]: Non-Toxic | Activity [11]: Non-Toxic | Activity [12]: Non-Toxic | Activity (Raji [13]): 0.34% | Activity [14]: Non-Toxic | Activity [15]: Non-Toxic | Activity [16]: Non-Toxic | Activity [17]: Non-Toxic | Activity [18]: Non-Toxic | Activity [19]: Non-Toxic | Activity [20]: Non-Toxic | Activity [21]: Non-Toxic | Activity [22]: Non-Toxic | Activity [23]: Non-Toxic | inhibition in vivo at 30 mg/kg/day (Raji [24]): 42% | Activity [25]: Non-Toxic | half-life at 1 µM ([26]; liver microsomes): 37 min | t1/2 ([26]; microsomes, 1 µM): 50 min | IC50 (A549): 1650 nM | Activity [27]: Non-Toxic | Activity [28]: Non-Toxic
